Reference: ChEMBL document CHEMBL3091303, “1,3-Dialkyl-substituted tetrahydropyrimido[1,2-f]purine-2,4-diones as multiple target drugs for the potential treatment of neurodegenerative diseases” (Bioorg Med Chem, 2013)

Legend:
[1] = target: Adenosine receptor A2a (Homo sapiens, UniProt P29274); test: Displacement of [3H]MSX-2 from human adenosine A2A receptor expressed in CHO cells; type: cell-based
Outline: (§1)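 Radioligand binding to human receptors recombinantly expressed in Chinese hamster ovary (CHO) cells. Results are Ki, or % inhibition of radioligand binding at the indicated concentration.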

[2] = target: T1, Adenosine receptor A2b (Homo sapiens, UniProt P29275); test: Displacement of [3H]PSB-603 from human adenosine A2B receptor
T1 sequence (P29275 whole entry): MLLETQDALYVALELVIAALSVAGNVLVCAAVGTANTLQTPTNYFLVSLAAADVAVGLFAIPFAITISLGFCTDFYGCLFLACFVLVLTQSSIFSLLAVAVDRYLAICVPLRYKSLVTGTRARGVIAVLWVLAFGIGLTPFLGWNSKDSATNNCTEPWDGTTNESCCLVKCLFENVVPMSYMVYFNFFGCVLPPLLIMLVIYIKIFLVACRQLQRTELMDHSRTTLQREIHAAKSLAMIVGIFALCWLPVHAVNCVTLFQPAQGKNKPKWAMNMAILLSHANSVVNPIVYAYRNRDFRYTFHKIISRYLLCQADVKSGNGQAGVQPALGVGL

[3] = target: T2, Adenosine receptor A1 (Homo sapiens, UniProt P30542); test: Displacement of [3H]CCPA from human adenosine A1 receptor expressed in CHO cells; type: cell-based; outline: as §1
T2 sequence (P30542 whole entry): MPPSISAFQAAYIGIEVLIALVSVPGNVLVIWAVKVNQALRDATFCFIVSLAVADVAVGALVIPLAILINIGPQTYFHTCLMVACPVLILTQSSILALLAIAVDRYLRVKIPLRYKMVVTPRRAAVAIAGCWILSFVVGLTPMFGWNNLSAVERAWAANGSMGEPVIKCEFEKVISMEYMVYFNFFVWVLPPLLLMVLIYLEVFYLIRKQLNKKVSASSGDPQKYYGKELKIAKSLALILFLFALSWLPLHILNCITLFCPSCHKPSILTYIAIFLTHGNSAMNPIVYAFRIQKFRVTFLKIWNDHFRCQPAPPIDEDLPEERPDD

[4] = target: T3, Adenosine receptor A3 (Homo sapiens) (UniProt P0DMS8); test: Displacement of [3H]PSB-11 from human adenosine A3 receptor expressed in CHO cells relative to control; type: cell-based; parameters: concentration or dose not given beside the values; conditions: concentration not given here
T3 sequence (whole entry): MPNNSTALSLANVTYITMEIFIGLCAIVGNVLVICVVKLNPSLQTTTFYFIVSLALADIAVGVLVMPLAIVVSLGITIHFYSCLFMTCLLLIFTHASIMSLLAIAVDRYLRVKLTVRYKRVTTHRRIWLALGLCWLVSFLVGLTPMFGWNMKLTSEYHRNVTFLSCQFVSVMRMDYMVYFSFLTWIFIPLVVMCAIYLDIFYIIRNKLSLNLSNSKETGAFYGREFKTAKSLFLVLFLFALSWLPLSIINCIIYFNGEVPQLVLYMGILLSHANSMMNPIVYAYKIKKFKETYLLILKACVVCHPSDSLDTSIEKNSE

[5] = target: T4, Adenosine receptor A1 (Rattus norvegicus, UniProt P25099); test: Displacement of [3H]CCPA from adenosine A1 receptor in rat brain cortex; type: tissue-based
T4 sequence (P25099 whole entry): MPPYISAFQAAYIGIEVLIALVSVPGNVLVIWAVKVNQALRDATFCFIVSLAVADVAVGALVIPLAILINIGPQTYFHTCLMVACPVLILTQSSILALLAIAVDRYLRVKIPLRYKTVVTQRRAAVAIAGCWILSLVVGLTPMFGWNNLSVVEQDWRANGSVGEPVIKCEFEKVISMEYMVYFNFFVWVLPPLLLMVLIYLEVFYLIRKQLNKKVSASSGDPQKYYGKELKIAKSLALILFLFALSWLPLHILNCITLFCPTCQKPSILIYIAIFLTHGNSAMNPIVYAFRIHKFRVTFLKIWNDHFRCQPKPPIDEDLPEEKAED
Outline: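 Radioligand binding to rat A1 receptors in rat brain cortical membrane preparations. Values are given as Ki, or as % inhibition of radioligand binding at the indicated concentration.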

[6] = target: T5, Adenosine receptor A3 (Homo sapiens, UniProt P0DMS8); test: Displacement of [3H]PSB-11 from human adenosine A3 receptor expressed in CHO cells; type: cell-based
T5 sequence (P0DMS8 whole entry): T3 sequence (whole entry)

[7] = target: T6, MAO-B (amine oxidase [flavin-containing] B) (Homo sapiens, UniProt P27338); test: Inhibition of human MAO-B at 10 uM relative to control
T6 sequence (P27338 whole entry): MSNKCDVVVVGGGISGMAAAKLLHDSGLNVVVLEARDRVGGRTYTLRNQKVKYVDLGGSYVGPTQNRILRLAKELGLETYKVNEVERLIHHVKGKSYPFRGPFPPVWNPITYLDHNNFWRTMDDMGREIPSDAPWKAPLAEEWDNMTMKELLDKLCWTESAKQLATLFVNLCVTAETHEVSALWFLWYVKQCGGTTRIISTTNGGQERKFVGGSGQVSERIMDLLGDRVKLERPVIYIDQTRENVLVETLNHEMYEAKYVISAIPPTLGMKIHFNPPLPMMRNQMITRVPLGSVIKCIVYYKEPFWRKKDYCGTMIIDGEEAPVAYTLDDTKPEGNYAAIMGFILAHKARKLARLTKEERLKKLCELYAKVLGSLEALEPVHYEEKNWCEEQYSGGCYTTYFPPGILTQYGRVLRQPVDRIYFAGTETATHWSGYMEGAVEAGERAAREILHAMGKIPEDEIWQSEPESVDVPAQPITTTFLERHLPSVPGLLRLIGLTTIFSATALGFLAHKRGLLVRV
Outline: (§2)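 Human MAO-A and MAO-B inhibition, screened first at a test concentration of 10 µM.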

[8] = target: Adenosine receptor A2a (Rattus norvegicus, UniProt P30543); test: Displacement of [3H]MSX-2 from adenosine A2A receptor in rat brain striatum; type: tissue-based
[9] = target: T7, Amine oxidase [flavin-containing] B (Homo sapiens, UniProt P27338); test: Inhibition of human MAO-B
T7 sequence (P27338 whole entry): T6 sequence (P27338 whole entry)

[10] = target: T8, Adenosine receptor A2b (Homo sapiens) (UniProt P29275); test: Displacement of [3H]PSB-603 from human adenosine A2B receptor relative to control; parameters: concentration or dose not given beside the values; conditions: concentration not given here
T8 sequence (whole entry): T1 sequence (P29275 whole entry)

[11] = target: T9, MAO-A (amine oxidase [flavin-containing] A) (Homo sapiens, UniProt P21397); test: Inhibition of human MAO-A at 10 uM relative to control; outline: as §2
T9 sequence (P21397 whole entry): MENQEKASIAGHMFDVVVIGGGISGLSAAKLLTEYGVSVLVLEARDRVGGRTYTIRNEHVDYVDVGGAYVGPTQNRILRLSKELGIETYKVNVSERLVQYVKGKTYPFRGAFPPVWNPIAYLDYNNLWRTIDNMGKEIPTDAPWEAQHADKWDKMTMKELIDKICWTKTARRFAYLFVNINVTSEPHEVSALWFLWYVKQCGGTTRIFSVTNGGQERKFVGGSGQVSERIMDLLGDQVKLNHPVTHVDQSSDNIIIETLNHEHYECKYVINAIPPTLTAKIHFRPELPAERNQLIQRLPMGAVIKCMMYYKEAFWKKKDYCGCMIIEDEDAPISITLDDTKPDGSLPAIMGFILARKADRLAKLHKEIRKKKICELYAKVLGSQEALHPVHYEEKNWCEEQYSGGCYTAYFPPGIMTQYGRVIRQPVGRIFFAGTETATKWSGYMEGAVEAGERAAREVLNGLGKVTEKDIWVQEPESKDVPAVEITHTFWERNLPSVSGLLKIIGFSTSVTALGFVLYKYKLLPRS

[12] = target: T10, Amine oxidase [flavin-containing] A (Homo sapiens, UniProt P21397); test: Inhibition of human MAO-A; outline: as §2
T10 sequence (P21397 whole entry): T9 sequence (P21397 whole entry)

Adenosine receptor A2a (Rattus norvegicus, UniProt P30543), sequence (P30543 whole entry): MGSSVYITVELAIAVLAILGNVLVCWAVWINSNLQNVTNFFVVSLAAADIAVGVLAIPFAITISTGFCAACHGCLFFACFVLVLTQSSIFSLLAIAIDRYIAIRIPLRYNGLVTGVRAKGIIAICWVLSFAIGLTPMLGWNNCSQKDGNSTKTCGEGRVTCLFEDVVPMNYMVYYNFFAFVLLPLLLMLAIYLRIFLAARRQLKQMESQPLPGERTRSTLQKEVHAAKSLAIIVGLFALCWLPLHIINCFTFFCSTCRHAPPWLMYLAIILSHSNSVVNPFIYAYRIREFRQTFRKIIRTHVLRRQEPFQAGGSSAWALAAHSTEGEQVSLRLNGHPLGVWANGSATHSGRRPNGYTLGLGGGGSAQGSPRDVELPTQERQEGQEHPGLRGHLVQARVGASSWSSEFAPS
Adenosine receptor A2a (Homo sapiens, UniProt P29274), sequence (P29274 whole entry): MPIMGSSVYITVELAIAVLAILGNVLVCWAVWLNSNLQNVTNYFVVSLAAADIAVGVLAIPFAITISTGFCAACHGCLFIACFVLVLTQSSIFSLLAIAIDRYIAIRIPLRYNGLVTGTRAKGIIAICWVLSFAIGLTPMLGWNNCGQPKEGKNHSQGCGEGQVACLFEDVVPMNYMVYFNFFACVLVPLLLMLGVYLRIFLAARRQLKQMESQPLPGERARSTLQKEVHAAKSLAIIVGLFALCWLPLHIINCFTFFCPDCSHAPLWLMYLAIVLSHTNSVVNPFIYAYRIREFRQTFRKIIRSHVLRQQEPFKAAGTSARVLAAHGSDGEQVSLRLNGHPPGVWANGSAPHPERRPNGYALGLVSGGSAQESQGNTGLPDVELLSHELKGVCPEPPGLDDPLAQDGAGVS

Compound | Ki [1] [nM] | Ki [2] [nM] | Ki [3] [nM] | inhibition [4] [%] | Ki [5] [nM] | Ki [6] [nM] | inhibition at 10 µM [7] [%] | Ki [8] [nM] | IC50 [9] [nM] | inhibition [10] [%] | inhibition at 10 µM [11] [%] | IC50 [12] [nM]
C#CCn1c(=O)c2c(nc3n2CCCN3C2CCC2)n(C)c1=O | 231 | 3970 | 866 | 13 | 1070 | > 10000 | 19 | 380 | > 10000 | – | – | –
Cn1c(=O)c2c(nc3n2CCCN3CCc2ccc(Cl)c(Cl)c2)n(C)c1=O | 5250 | > 1000 | – | 23 | 7240 | > 10000 | – | 780 | 86.9 | 10 | -2 | > 10000
C#CCn1c(=O)c2c(nc3n2CCCN3C2CCCCC2)n(C)c1=O | 311 | 17100 | 2360 | 25 | 515 | > 10000 | 26 | 361 | > 10000 | – | – | –
C#CCn1c(=O)c2c(nc3n2CCCN3CCc2ccc(OC)cc2)n(C)c1=O | 508 | > 1000 | 4400 | 13 | 3140 | > 1000 | 25 | 288 | > 10000 | 8 | – | –
C#CCn1c(=O)c2c(nc3n2CCCN3CCc2ccc(O)cc2)n(C)c1=O | 346 | > 10000 | 8260 | 28 | 501 | > 10000 | 37 | 276 | > 10000 | 12 | – | –
Cn1c(=O)c2c(nc3n2CCCN3CCc2ccc(Cl)cc2)n(C)c1=O | 5610 | > 1000 | – | 38 | 3030 | > 10000 | – | 515 | 624 | 8 | 4 | > 10000
C#CCn1c(=O)c2c(nc3n2CCCN3CC2CCCO2)n(C)c1=O (stereo not drawn) | 1110 | > 1000 | 1150 | 9 | 169 | > 10000 | 30 | 1430 | > 10000 | 6 | – | –
C#CCn1c(=O)c2c(nc3n2CCCN3CCc2cccs2)n(C)c1=O | 317 | > 1000 | 1410 | 20 | 990 | > 1000 | 17 | 710 | > 10000 | 16 | – | –
C#CCn1c(=O)c2c(nc3n2CCCN3Cc2ccccc2OC)n(C)c1=O | 417 | > 1000 | 605 | – | 1060 | 4410 | – | 641 | 1800 | 16 | 4 | > 10000
C#CCn1c(=O)c2c(nc3n2CCCN3c2ccc(F)cc2)n(C)c1=O | 2120 | > 1000 | 3610 | 22 | 1190 | > 10000 | 17 | 1940 | > 10000 | 7 | – | –
C#CCn1c(=O)c2c(nc3n2CCCN3CC2CCCCC2)n(C)c1=O | 510 | > 1000 | 1870 | 5 | 219 | > 100 | 33 | 498 | > 10000 | -5 | – | –
Cn1c(=O)c2c(nc3n2CCCN3CCc2cccc(Cl)c2)n(C)c1=O | 1350 | > 1000 | – | 43 | 1760 | > 10000 | – | 166 | 1350 | 1 | -4 | > 10000
